Reference: ChEMBL document CHEMBL2086296, “Synthesis of novel quinoline-2-one based chalcones of potential anti-tumor activity” (Eur J Med Chem, 2012)

Legend:
[1] = tested on: NCI-H226; experiment: Cytotoxicity against human NCI-H226 cells after 24 hrs by SRB assay; format: functional; conditions: NCI-H226, 24 h
How it was run: (§1)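 NCI 60-line screen. Cells in RPMI 1640 with 5% FBS and 2 mM L-glutamine, seeded at 5,000–40,000 cells/well by doubling time, then incubated 24 h at 37 °C, 5% CO2 before dosing. Time-zero plates fixed with TCA at drug addition. DMSO stocks diluted in medium with gentamicin to five concentrations, […]. Protein read by SRB staining. GI50, TGI and LC50 derived relative to control and time-zero.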

[2] = tested on: SNB-19; experiment: Cytotoxicity against human SNB19 cells after 24 hrs by SRB assay; format: functional; conditions: SNB-19, 24 h
How it was run: (§2)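 NCI 60-cell screen. Cells are grown in RPMI 1640 with 5% FBS and 2 mM L-glutamine and seeded at 5,000–40,000 cells/well according to doubling time. They are preincubated 24 h at 37 °C in 5% CO2, and Tz plates are TCA-fixed at drug addition. Drug stock is in DMSO, diluted in medium with gentamicin, and tested at five concentrations (100, 10, 1.0, 0.1, […]). Protein is read by SRB staining. GI50, TGI and LC50 are derived relative to time-zero and control wells.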

[3] = tested on: COLO 205; experiment: Cytotoxicity against human COLO205 cells after 24 hrs by SRB assay; format: functional; conditions: COLO 205, 24 h; how it was run: as §1
[4] = tested on: HOP-92; experiment: (§3) Cytotoxicity against human HOP92 cells after 24 hrs by SRB assay; format: cell-based; conditions: hop-92, 24 h
How it was run: (§4)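 NCI 60-cell screen. Cells grown in RPMI 1640 with 5% FBS and 2 mM L-glutamine, seeded at 5,000–40,000 cells/well, preincubated 24 h at 37 °C in 5% CO2. Drug stock in DMSO, diluted in medium with gentamicin; five final concentrations, 100, 10, 1.0, 0.1 and […]. Time-zero plates were TCA-fixed. Protein read by SRB staining; GI50, TGI and LC50 taken relative to time-zero.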

[5] = tested on: DU-145; experiment: Cytotoxicity against human DU145 cells after 24 hrs by SRB assay; format: functional; conditions: DU-145, 24 h; how it was run: as §1
[6] = tested on: HOP-62; experiment: Cytotoxicity against human HOP62 cells after 24 hrs by SRB assay; format: cell-based; conditions: hop-62, 24 h; how it was run: as §4
[7] = tested on: MDA-MB-231; experiment: Cytotoxicity against human MDA-MB-231 cells after 24 hrs by SRB assay; format: cell-based; conditions: mda-mb-231, 24 h; how it was run: as §4
[8] = tested on: HCC 2998; experiment: Cytotoxicity against human HCC2998 cells after 24 hrs by SRB assay; format: functional; conditions: HCC 2998, 24 h; how it was run: as §1
[9] = tested on: RPMI-8226; experiment: Cytotoxicity against human RPMI8226 cells after 24 hrs by SRB assay; format: cell-based; conditions: rpmi-8226, 24 h; how it was run: as §4
[10] = tested on: HCT-116; experiment: Cytotoxicity against human HCT116 cells after 24 hrs by SRB assay; format: cell-based; conditions: hct-116, 24 h; how it was run: as §4
[11] = tested on: SW-620; experiment: Cytotoxicity against human SW620 cells after 24 hrs by SRB assay; format: cell-based; conditions: sw-620, 24 h
How it was run: (§5)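 NCI 60-cell-line screen: cells grown in RPMI 1640 with 5% FBS and 2 mM L-glutamine, seeded at 5,000–40,000 cells/well by doubling time, and preincubated 24 h at 37 °C in 5% CO2. Time-zero plates were TCA-fixed. DMSO stocks were diluted in medium with gentamicin to five concentrations (100, 10, 1.0, 0.1, […]). Protein was read by SRB, and GI50, TGI and LC50 were derived against time-zero.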

[12] = tested on: MDA-MB-435; experiment: Cytotoxicity against human MDA-MB-435 cells after 24 hrs by SRB assay; format: functional; conditions: MDA-MB-435, 24 h; how it was run: as §1
[13] = tested on: SK-MEL-28; experiment: (§6) Cytotoxicity against human SK-MEL-28 cells after 24 hrs by SRB assay; format: functional; conditions: SK-MEL-28, 24 h; how it was run: as §1
[14] = tested on: M14; experiment: Cytotoxicity against human M14 cells after 24 hrs by SRB assay; format: cell-based; conditions: m14, 24 h; how it was run: as §4
[15] = tested on: HOP-92; experiment: as §3; format: functional; conditions: HOP-92, 24 h; how it was run: as §1
[16] = tested on: ACHN; experiment: Cytotoxicity against human ACHN cells after 24 hrs by SRB assay; format: functional; how it was run: as §1
[17] = tested on: SK-MEL-2; experiment: Cytotoxicity against human SK-MEL-2 cells after 24 hrs by SRB assay; format: cell-based; conditions: sk-mel-2, 24 h; how it was run: as §4
[18] = tested on: T47D; experiment: Cytotoxicity against human T47D cells after 24 hrs by SRB assay; format: cell-based; how it was run: as §5
[19] = tested on: TK-10; experiment: Cytotoxicity against human TK10 cells after 24 hrs by SRB assay; format: cell-based; conditions: tk-10, 24 h; how it was run: as §5
[20] = tested on: CAKI-1; experiment: Cytotoxicity against human CAKI-1 cells after 24 hrs by SRB assay; format: functional; conditions: CAKI-1, 24 h; how it was run: as §1
[21] = tested on: SK-MEL-28; experiment: as §6; format: cell-based; conditions: sk-mel-28, 24 h; how it was run: as §4
[22] = tested on: SF-295; experiment: Cytotoxicity against human SF295 cells after 24 hrs by SRB assay; format: functional; conditions: SF-295, 24 h; how it was run: as §1
[23] = tested on: BT-549; experiment: Cytotoxicity against human BT549 cells after 24 hrs by SRB assay; format: functional; conditions: BT-549, 24 h; how it was run: as §1
[24] = tested on: OVCAR-3; experiment: Cytotoxicity against human OVCAR3 cells after 24 hrs by SRB assay; format: cell-based; conditions: ovcar-3, 24 h; how it was run: as §4
[25] = tested on: UACC-257; experiment: Cytotoxicity against human UACC257 cells after 24 hrs by SRB assay; format: functional; conditions: UACC-257, 24 h; how it was run: as §2
[26] = tested on: CCRF-CEM; experiment: Cytotoxicity against human CCRF-CEM cells after 24 hrs by SRB assay; format: cell-based; how it was run: as §4
[27] = tested on: HL-60; experiment: Cytotoxicity against human HL60 cells after 24 hrs by SRB assay; format: cell-based; conditions: hl-60, 24 h; how it was run: as §4
[28] = tested on: EKVX; experiment: Cytotoxicity against human EKVX cells after 24 hrs by SRB assay; format: functional; how it was run: as §1
[29] = tested on: IGROV-1; experiment: (§7) Cytotoxicity against human IGROV1 cells after 24 hrs by SRB assay; format: functional; conditions: IGROV-1, 24 h; how it was run: as §1
[30] = (§8) Cytotoxicity against human Hs 578T cells after 24 hrs by SRB assay; format: cell-based; how it was run: as §4
[31] = tested on: Malme-3M; experiment: (§9) Cytotoxicity against human MALME-3M cells after 24 hrs by SRB assay; format: cell-based; how it was run: as §4
[32] = tested on: IGROV-1; experiment: as §7; format: cell-based; conditions: igrov-1, 24 h; how it was run: as §4
[33] = as §8; format: functional; how it was run: as §1
[34] = tested on: UO-31; experiment: (§10) Cytotoxicity against human UO31 cells after 24 hrs by SRB assay; format: cell-based; conditions: uo-31, 24 h; how it was run: as §5
[35] = tested on: Malme-3M; experiment: as §9; format: functional; how it was run: as §1
[36] = tested on: OVCAR-5; experiment: Cytotoxicity against human OVCAR5 cells after 24 hrs by SRB assay; format: cell-based; conditions: ovcar-5, 24 h; how it was run: as §4
[37] = tested on: NCI-H322M; experiment: Cytotoxicity against human NCI-H322M cells after 24 hrs by SRB assay; format: cell-based; how it was run: as §4
[38] = tested on: UO-31; experiment: as §10; format: functional; conditions: UO-31, 24 h; how it was run: as §2

## O=C(/C=C/c1cc2ccccc2[nH]c1=O)/C=C/c1cc2ccccc2[nH]c1=O
[1]
  GI50: 2.77 µM
  TGI: 8.01 µM
[2]
  GI50: 5.12 µM
  TGI: > 100 µM
[3]
  GI50: 2.89 µM
  TGI: > 100 µM
[4]
  LC50: > 100 µM
[5]
  GI50: 4.18 µM
  TGI: > 100 µM
[6]
  LC50: > 100 µM
[7]
  LC50: > 100 µM
[8]
  GI50: 0.839 µM
  TGI: 2.22 µM
[9]
  LC50: > 100 µM
[10]
  LC50: > 100 µM
[11]
  LC50: > 100 µM
[12]
  GI50: 0.258 µM
  TGI: 0.81 µM
[13]
  GI50: 4.96 µM
  TGI: > 100 µM
[14]
  LC50: > 100 µM
[15]
  GI50: > 100 µM
  TGI: > 100 µM
[16]
  GI50: 2.49 µM
  TGI: > 100 µM
[17]
  LC50: > 100 µM
[18]
  LC50: > 100 µM
[19]
  LC50: > 100 µM
[20]
  GI50: 2.36 µM
  TGI: > 100 µM
[21]
  LC50: > 100 µM
[22]
  GI50: 2.64 µM
[23]
  GI50: 1.9 µM
  TGI: 6.15 µM
[24]
  LC50: > 100 µM
[25]
  GI50: 1.98 µM
  TGI: 4.79 µM
[26]
  LC50: > 100 µM
[27]
  LC50: > 100 µM
[28]
  GI50: 2.61 µM
  TGI: > 100 µM

## O=C(/C=C/c1cc2ccccc2[nH]c1=O)c1ccc(Cl)cc1
[1]
  GI50: 11.6 µM
  TGI: 38.9 µM
[2]
  GI50: 5.11 µM
  TGI: > 100 µM
[3]
  GI50: 10.1 µM
  TGI: 51.3 µM
[4]
  LC50: > 100 µM
[5]
  GI50: 4.08 µM
  TGI: 48.9 µM
[6]
  LC50: > 100 µM
[29]
  GI50: 3.71 µM
  TGI: 14.7 µM
[7]
  LC50: > 100 µM
[30]
  LC50: > 100 µM
[31]
  LC50: > 100 µM
[32]
  LC50: 50.7 µM
[8]
  GI50: 6.55 µM
  TGI: 22.3 µM
[9]
  LC50: > 100 µM
[33]
  GI50: 11.1 µM
  TGI: > 100 µM
[10]
  LC50: 66.5 µM
[11]
  LC50: 56.6 µM
[12]
  GI50: 2.83 µM
  TGI: 13.1 µM
[13]
  GI50: 17.7 µM
  TGI: 72.5 µM
[14]
  LC50: > 100 µM
[34]
  LC50: > 100 µM
[15]
  GI50: 5.74 µM
  TGI: 50.5 µM
[16]
  GI50: 7.27 µM
  TGI: 27.4 µM
[17]
  LC50: 72.6 µM
[35]
  GI50: 9.42 µM
  TGI: 35.3 µM
[18]
  LC50: > 100 µM
[19]
  LC50: 75.8 µM
[20]
  GI50: 1.6 µM
  TGI: 3.3 µM
[36]
  LC50: > 100 µM
[37]
  LC50: > 100 µM
[21]
  LC50: > 100 µM
[22]
  GI50: 4.57 µM
  TGI: 38.3 µM
[23]
  GI50: 3.86 µM
  TGI: 17.1 µM
[24]
  LC50: > 100 µM
[38]
  GI50: 5.27 µM
  TGI: > 100 µM
[25]
  GI50: 7.78 µM
  TGI: 46.9 µM
[26]
  LC50: > 100 µM
[27]
  LC50: > 100 µM
[28]
  GI50: 4.92 µM
  TGI: > 100 µM

## COc1ccc(C(=O)/C=C/c2cc3ccccc3[nH]c2=O)cc1
[1]
  GI50: 5.57 µM
  TGI: > 100 µM
[2]
  GI50: 4.2 µM
  TGI: 19.1 µM
[3]
  GI50: 3.66 µM
  TGI: 13.4 µM
[4]
  LC50: 80.9 µM
[5]
  GI50: 3.14 µM
  TGI: 11.2 µM
[6]
  LC50: 59 µM
[7]
  LC50: > 100 µM
[30]
  LC50: > 100 µM
[8]
  GI50: 2.5 µM
  TGI: 6.49 µM
[9]
  LC50: > 100 µM
[33]
  GI50: 3.3 µM
  TGI: > 100 µM
[10]
  LC50: 31.6 µM
[11]
  LC50: 40.2 µM
[12]
  GI50: 3.92 µM
  TGI: 17.4 µM
[13]
  GI50: 7.59 µM
  TGI: 30.6 µM
[14]
  LC50: > 100 µM
[15]
  GI50: 2.97 µM
  TGI: 8.76 µM
[16]
  GI50: 3.93 µM
  TGI: 16.7 µM
[17]
  LC50: > 100 µM
[18]
  LC50: > 100 µM
[19]
  LC50: > 100 µM
[20]
  GI50: 1.78 µM
  TGI: 3.51 µM
[36]
  LC50: > 100 µM
[21]
  LC50: > 100 µM
[22]
  GI50: 3.98 µM
  TGI: 18.6 µM
[23]
  GI50: 2.7 µM
  TGI: 7.9 µM
[24]
  LC50: 29.8 µM
[25]
  GI50: 4.9 µM
  TGI: 18 µM
[26]
  LC50: > 100 µM
[27]
  LC50: > 100 µM
[28]
  GI50: 4.4 µM
  TGI: 83.8 µM
